Measured values published in ChEMBL document CHEMBL1124549, “N-azamonobactams. 2. Synthesis of some N-iminoacetic acid and N-glycyl analogues” (1989).
≈ marks a conversion by molar mass, not a printed value.

Assays:
Assay type in all cases: functional
Serratia marcescens [1] = experiment: In vitro antibacterial activity against IO-83-63 strain of Serratia marcescens
How it was run: (§1)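 Agar dilution on Mueller-Hinton agar holding 2-fold decreasing drug concentrations. Agar surfaces were spot-inoculated with (1-5) × 10^4 CFU per strain using a replicating device. Plates were incubated 18 h at 35 °C. MIC was recorded as the lowest concentration inhibiting growth of the strain.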

Enterobacter cloacae [2] = experiment: In vitro antibacterial activity against VGH-84-39 strain of Enterobacter cloacae
Escherichia coli [3] = experiment: In vitro antibacterial activity against MOR-84-20 strain of Escherichia coli; how it was run: as §1
Escherichia coli [4] = experiment: In vitro antibacterial activity against VGH-84-19 strain of Escherichia coli; how it was run: as §1
Klebsiella pneumoniae [5] = experiment: In vitro antibacterial activity against CMC-84-31 strain of Klebsiella pneumoniae; how it was run: as §1
Serratia marcescens [6] = experiment: In vitro antibacterial activity against MOR-84-41 strain of Serratia marcescens; how it was run: as §1
Klebsiella pneumoniae [7] = experiment: In vitro antibacterial activity against IO-83-5 strain of Klebsiella pneumoniae; how it was run: as §1
Escherichia coli [8] = experiment: In vitro antibacterial activity against CMC-84-50 strain of Escherichia coli; how it was run: as §1
Morganella morganii [9] = experiment: In vitro antibacterial activity against CMC-84-38 strain of Morganella morganii; how it was run: as §1
Providencia stuartii = experiment: In vitro antibacterial activity against CMC-83-3 strain of Providencia stuartii; how it was run: as §1
Enterobacter cloacae [10] = experiment: In vitro antibacterial activity against K-84-10 strain of Enterobacter cloacae
Citrobacter koseri = experiment: In vitro antibacterial activity against J-82-24 strain of Citrobacter diversus; how it was run: as §1
Serratia marcescens [11] = experiment: In vitro antibacterial activity against CMC-83-74 strain of Serratia marcescens; how it was run: as §1
Morganella morganii [12] = experiment: In vitro antibacterial activity against VGH-84-12 strain of Morganella morganii; how it was run: as §1
[13] = In vitro antibacterial activity against IO-83-21 strain of Proteus rettgeri; details: Providencia rettgeri; how it was run: as §1
Escherichia coli [14] = experiment: In vitro antibacterial activity against ATCC 25922 strain of Escherichia coli; how it was run: as §1
Morganella morganii [15] = experiment: In vitro antibacterial activity against MOR-84-45 strain of Morganella morganii; how it was run: as §1
Klebsiella pneumoniae [16] = experiment: In vitro antibacterial activity against MOR-84-24 strain of Klebsiella pneumoniae; how it was run: as §1
Enterobacter cloacae [17] = experiment: In vitro antibacterial activity against MOR-84-30 strain of Enterobacter cloacae

SMILES | MIC (Serratia marcescens [1]) [µg/mL] | MIC (Enterobacter cloacae [2]) [µg/mL] | MIC (Escherichia coli [3]) [µg/mL] | MIC (Escherichia coli [4]) [µg/mL] | MIC (Klebsiella pneumoniae [5]) [µg/mL] | MIC (Serratia marcescens [6]) [µg/mL] | MIC (Klebsiella pneumoniae [7]) [µg/mL] | MIC (Escherichia coli [8]) [µg/mL] | MIC (Morganella morganii [9]) [µg/mL] | MIC (Providencia stuartii) [µg/mL] | MIC (Enterobacter cloacae [10]) [µg/mL] | MIC (Citrobacter koseri) [µg/mL] | MIC (Serratia marcescens [11]) [µg/mL] | MIC (Morganella morganii [12]) [µg/mL] | MIC [13] [µg/mL] | MIC (Escherichia coli [14]) [µg/mL] | MIC (Morganella morganii [15]) [µg/mL] | MIC (Klebsiella pneumoniae [16]) [µg/mL] | MIC (Enterobacter cloacae [17]) [µg/mL]
CO/N=C(/C(=O)NC1CN(/N=C/C(=O)O)C1=O)c1csc(N)n1 (stereo unspecified) | 8 (≈ 23.5 µM) | 8 (≈ 23.5 µM) | 2 (≈ 5.88 µM) | 2 (≈ 5.88 µM) | 2 (≈ 5.88 µM) | 4 (≈ 11.8 µM) | 4 (≈ 11.8 µM) | 2 (≈ 5.88 µM) | 8 (≈ 23.5 µM) | 2 (≈ 5.88 µM) | 4 (≈ 11.8 µM) | 4 (≈ 11.8 µM) | 16 (≈ 47 µM) | 4 (≈ 11.8 µM) | 0.12 (≈ 0.353 µM) | 8 (≈ 23.5 µM) | 16 (≈ 47 µM) | 8 (≈ 23.5 µM) | 32 (≈ 94 µM)
CO/N=C(/C(=O)NC1CN(NCC(=O)O)C1=O)c1csc(N)n1 (stereo unspecified) | > 128 | > 128 | > 128 | > 128 | > 128 | > 128 | > 128 | > 128 | > 128 | > 128 | > 128 | > 128 | > 128 | > 128 | 64 (≈ 187 µM) | > 128 | > 128 | > 128 | > 128
C=CCOC(=O)CNN1CC(NC(=O)/C(=N/OC)c2csc(N)n2)C1=O (stereo unspecified) | 32 (≈ 83.7 µM) | 16 (≈ 41.8 µM) | 8 (≈ 20.9 µM) | 8 (≈ 20.9 µM) | 8 (≈ 20.9 µM) | 32 (≈ 83.7 µM) | 8 (≈ 20.9 µM) | 4 (≈ 10.5 µM) | 32 (≈ 83.7 µM) | 32 (≈ 83.7 µM) | 8 (≈ 20.9 µM) | 16 (≈ 41.8 µM) | 128 (≈ 335 µM) | 64 (≈ 167 µM) | 0.5 (≈ 1.31 µM) | 8 (≈ 20.9 µM) | 128 (≈ 335 µM) | 16 (≈ 41.8 µM) | 64 (≈ 167 µM)
C[C@H]1[C@H](NC(=O)/C(=N\OC(C)(C)C(=O)O)c2csc(N)n2)C(=O)N1S(=O)(=O)O [AZTREONAM] | – | – | 0.06 (≈ 0.138 µM) | 0.06 (≈ 0.138 µM) | 0.03 (≈ 0.0689 µM) | 0.06 (≈ 0.138 µM) | – | 0.06 (≈ 0.138 µM) | 0.015 (≈ 0.0344 µM) | 0.015 (≈ 0.0344 µM) | – | 0.03 (≈ 0.0689 µM) | 0.25 (≈ 0.574 µM) | 0.03 (≈ 0.0689 µM) | 0.002 (≈ 0.00459 µM) | 0.06 (≈ 0.138 µM) | 0.015 (≈ 0.0344 µM) | 0.06 (≈ 0.138 µM) | –
